This note sets out measurements from ChEMBL document CHEMBL3808334, “Synthesis and in vitro evaluation of novel triazine analogues as anticancer agents and their interaction studies with bovine serum albumin” (Eur J Med Chem, 2016).

What all share (assay type): ADME
Details in all cases: cattle, isolated protein; call rule not given here

Data set [1] concerns the target T1, Albumin (Bos taurus, UniProt P02769). Put plainly: Binding affinity to bovine serum albumin assessed as change in hyperchromicity in absorption spectra up to 20 uM after 5 mins by UV-visible spectroscopic analysis relative to control. In a few lines:
(§1)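 UV-visible absorption titration of 10 µM BSA in 0.1 M phosphate buffer pH 7.4 with increasing compound, 0–20 µM. Compounds diluted from DMSO stocks into buffer. Spectra recorded 200–800 nm in a 1 cm quartz cell at 300 K after 5 min equilibration. The BSA band is at 279 nm; changes are compared with BSA alone.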

The target in data set [2] is T1, Albumin. The data set is described as follows: Binding affinity to bovine serum albumin up to 20 uM after 5 mins by fluorescence spectroscopic analysis. The method, boiled down: (§2)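 Fluorescence titration of 10 µM BSA in 0.1 M phosphate buffer pH 7.4 with compound at 0–20 µM, diluted from DMSO stocks. Excitation 280 nm, slit 10 nm, 1 cm quartz cell, 300 K. Changes in the 350 nm Trp emission, new bands near 370–373 nm and isoemissive points are read against BSA alone.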

The target in data set [3] is T1, Albumin. The data set is described as follows: Binding affinity to bovine serum albumin assessed as hyperchromicity in absorption spectra up to 20 uM after 5 mins by UV-visible spectroscopic analysis relative to control. In a few lines: as §1
The target of data set [4] is T1, Albumin. Put plainly: Binding affinity to bovine serum albumin assessed as red shift in emission intensity up to 20 uM by fluorescence spectroscopic analysis relative to control. In a few lines: as §2
Data set [5] addresses T1, Albumin. The data set is described as follows: Binding affinity to bovine serum albumin assessed as binding constant in absorption spectra by Benesie-Hildebrand plot analysis. In a few lines: (§3)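 BSA, 10 µM, in 0.1 M phosphate buffer pH 7.4, titrated with compound (0–20 µM per the figure; diluted from 10⁻³ mol L⁻¹ DMSO stocks). Run at 300 K in a 1 cm quartz cell. UV spectra taken 200–800 nm after 5 min equilibration; fluorescence excited at 280 nm, emission 351 nm, slit 10 nm. K is the intercept/slope ratio of a linear fit of 1/(A₀−A) or 1/(F₀−F) vs 1/[compound].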

For data set [6], the target named is T1, Albumin. The data set is described as follows: Binding affinity to bovine serum albumin assessed as binding constant in emission spectra by Benesie-Hildebrand plot analysis. The method, boiled down:
as §3

The target in data set [7] is T1, Albumin. Put plainly: Binding affinity to bovine serum albumin assessed as enhancement in emission spectra up to 20 uM by fluorescence spectroscopic analysis relative to control. In a few lines: as §2
The target in data set [8] is T1, Albumin. The data set is described as follows: Binding affinity to bovine serum albumin assessed as isoemissive point up to 20 uM by fluorescence spectroscopic analysis relative to control. The method, boiled down:
as §2

T1 sequence (P02769 whole entry): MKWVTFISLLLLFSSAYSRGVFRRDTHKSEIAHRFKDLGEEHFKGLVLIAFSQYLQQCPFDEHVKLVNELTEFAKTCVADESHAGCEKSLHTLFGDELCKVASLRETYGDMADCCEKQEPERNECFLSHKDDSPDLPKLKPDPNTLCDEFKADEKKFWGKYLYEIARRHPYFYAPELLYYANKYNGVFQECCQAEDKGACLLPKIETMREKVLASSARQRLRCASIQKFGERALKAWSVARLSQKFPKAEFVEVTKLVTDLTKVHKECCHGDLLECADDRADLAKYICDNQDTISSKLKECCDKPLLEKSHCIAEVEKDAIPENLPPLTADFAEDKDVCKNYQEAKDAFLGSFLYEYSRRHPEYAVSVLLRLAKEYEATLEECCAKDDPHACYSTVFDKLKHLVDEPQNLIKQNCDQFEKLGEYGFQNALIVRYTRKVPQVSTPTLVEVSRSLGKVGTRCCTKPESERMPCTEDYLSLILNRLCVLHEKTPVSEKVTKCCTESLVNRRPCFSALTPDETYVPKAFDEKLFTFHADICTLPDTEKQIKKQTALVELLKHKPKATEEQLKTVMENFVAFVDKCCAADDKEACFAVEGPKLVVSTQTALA

For `FC(F)(F)c1ccc(-c2nc(Nc3ccc(-c4nc5ccccc5[nH]4)cc3)nc(N3CCOCC3)n2)cc1`, the Activity result in data set [1] and in data set [2] was “Not Active” each time.

`CN1CCN(c2nc(Nc3ccc(-c4nc5ccccc5[nH]4)cc3)nc(N3CCOCC3)n2)CC1`: the Activity in data set [3] was 75.98%; in data set [4], 22 nm; in data set [7], 77.53%; in data set [8], 339 nm. For the same compound, the K in data set [5] worked out at 8.5 ×10⁴ /M; in data set [6] it was 2.6 ×10⁴ /M.

For `c1ccc2[nH]c(-c3ccc(Nc4nc(NC5CCCCC5)nc(N5CCOCC5)n4)cc3)nc2c1`, the Activity in data set [3] is given as 85.87%; in data set [4] it was 17 nm; in data set [7], 23.12%; in data set [8], 349 nm. Besides, the K in data set [5] was found to be 1 ×10⁵ /M; in data set [6], 1.6 ×10⁵ /M.

For `OCCNc1nc(Nc2ccc(-c3nc4ccccc4[nH]3)cc2)nc(N2CCOCC2)n1`, the Activity stood at 90.6% in data set [3], 23 nm in data set [4], 71.82% in data set [7] and 340 nm in data set [8]. The K in data set [5] worked out at 9.5 ×10⁴ /M; in data set [6], 8 ×10⁴ /M.

With `NCCNc1nc(Nc2ccc(-c3nc4ccccc4[nH]3)cc2)nc(N2CCOCC2)n1`, the Activity in data set [3] is reported as 70.53%; in data set [4], 22 nm; in data set [7], 69.01%; in data set [8] it was 347 nm. Also, the K is reported as 6.3 ×10⁴ /M in data set [5] and 1.3 ×10⁵ /M in data set [6].

For `c1ccc2[nH]c(-c3ccc(Nc4nc(N5CCOCC5)nc(N5CCOCC5)n4)cc3)nc2c1`, the Activity is 72.93% in data set [3], 24 nm in data set [4], 63.43% in data set [7] and 350 nm in data set [8]. Moreover, the results for the K in data set [5] and in data set [6] were 7 ×10⁴ /M and 6.9 ×10⁴ /M, respectively.

For the compound `OCCN1CCN(c2nc(Nc3ccc(-c4nc5ccccc5[nH]4)cc3)nc(N3CCOCC3)n2)CC1`, the Activity in data set [3] is 68.72%; in data set [4] it was 25 nm; in data set [7], 73.21%; in data set [8], 343 nm. In addition, the values for the K in data set [5] and in data set [6] were 1.2 ×10⁵ /M and 5.4 ×10⁴ /M, respectively.

As for `NNc1nc(Nc2ccc(-c3nc4ccccc4[nH]3)cc2)nc(N2CCOCC2)n1`, the Activity entry in data set [1] and in data set [2] was “Not Active” throughout.

With `c1ccc(CNc2nc(Nc3ccc(-c4nc5ccccc5[nH]4)cc3)nc(N3CCOCC3)n2)cc1`, the Activity in data set [3] is reported as 88.44%; in data set [4], 24 nm; in data set [7], 42.06%; in data set [8] it was 352 nm. The K in data set [5] was determined as 1.2 ×10⁴ /M; in data set [6], 1.8 ×10⁵ /M.

`c1coc(-c2nc(Nc3ccc(-c4nc5ccccc5[nH]4)cc3)nc(N3CCOCC3)n2)c1`: the Activity entry in data set [1] and in data set [2] was “Not Active” in each case.

As for `c1ccc2[nH]c(-c3ccc(Nc4nc(N5CCCC5)nc(N5CCOCC5)n4)cc3)nc2c1`, the Activity in data set [3] came out at 65.29%; in data set [4], 22 nm; in data set [7] it was 68.99%; in data set [8] it was 341 nm. Moreover, the K in data set [5] is reported as 1 ×10⁵ /M; in data set [6], 5.4 ×10⁴ /M.

On to `c1csc(-c2nc(Nc3ccc(-c4nc5ccccc5[nH]4)cc3)nc(N3CCOCC3)n2)c1`, for which the Activity result in data set [1] and in data set [2] was “Not Active” each time.

Regarding `c1ccc2[nH]c(-c3ccc(Nc4nc(NCCN5CCOCC5)nc(N5CCOCC5)n4)cc3)nc2c1`, the Activity in data set [3] was 85.95%; in data set [4], 23 nm; in data set [7] it was 57.22%; in data set [8], 345 nm. The K in data set [5] is recorded as 8.4 ×10⁴ /M; in data set [6], 5.7 ×10⁴ /M.
